# Test results reported in ChEMBL document CHEMBL4346709, “Design and Optimization Leading to an Orally Active TTK Protein Kinase Inhibitor with Robust Single Agent Efficacy” (J Med Chem, 2019).
# Assays:
# [1] = system: CAL-51; assay: Antiproliferative activity against human CAL51 cells assessed as reduction in cell viability after 3 days by CellTiter-Glo reagent-based luminescent assay; type: functional; details: CAL-51, 72 h
# [2] = AUC in rat at 10 mg/kg, po; type: ADME, organism-based; details: in vivo
# How it was run: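 Rat oral PK at 10 mg/kg. Compound is given as a solution in CMCT (0.5% CMC/0.25% tween-80) or formulated in 5% TPGS, 10% captisol, 50 mM citrate buffer. Cmax and AUC are recorded.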
# [3] = Cmax in CB17 SCID mouse at 30 mg/kg, po; type: ADME, organism-based; set-up: dose 30 mg/kg, route oral; details: in vivo
# How it was run: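 Oral PK in SCID mice at 30 mg/kg. Compound is formulated either in CMCT (0.5% CMC/0.25% tween-80) or in 5% TPGS, 10% captisol, 50 mM citrate buffer, depending on compound. Cmax and AUC are measured.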
# [4] = species: Homo sapiens; assay: Selectivity ratio of IC50 for recombinant human full length His-tagged JNK2 expressed in baculovirus expression system to IC50 for inhibition of Kinase Tracer 236 binding to recombinant human full-length GST-tagged TTk expressed in baculovirus expression system
# [5] = target: Mitogen-activated protein kinase 8 (Homo sapiens, UniProt P45983); assay: Inhibition of recombinant human full length His-tagged JNK1 expressed in baculovirus expression system by Z'-LYTE assay
# [6] = target: Dual specificity protein kinase CLK2 (Homo sapiens, UniProt P49760); assay: Inhibition of recombinant human GST-tagged CLK2 catalytic domain (137 to 498 residues) expressed in baculovirus expression system by Z'-LYTE assay
# [7] = target: T1, Testis-specific serine/threonine-protein kinase 1 (Homo sapiens, UniProt Q9BXA7); assay: Inhibition of recombinant human full length His-tagged TSSK1 expressed in baculovirus expression system by Z'-LYTE assay
# T1 sequence (Q9BXA7 whole entry): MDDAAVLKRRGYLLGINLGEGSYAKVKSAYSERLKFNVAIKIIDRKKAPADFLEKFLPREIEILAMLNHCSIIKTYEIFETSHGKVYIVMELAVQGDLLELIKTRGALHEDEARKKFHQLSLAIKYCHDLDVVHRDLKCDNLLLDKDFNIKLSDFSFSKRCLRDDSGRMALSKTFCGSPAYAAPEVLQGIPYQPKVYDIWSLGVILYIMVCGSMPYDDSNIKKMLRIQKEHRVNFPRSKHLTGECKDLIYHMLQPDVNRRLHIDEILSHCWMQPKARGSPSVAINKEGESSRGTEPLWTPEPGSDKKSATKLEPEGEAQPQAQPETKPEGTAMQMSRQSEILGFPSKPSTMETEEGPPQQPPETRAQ
# [8] = target: T2, Dual specificity tyrosine-phosphorylation-regulated kinase 3 (Homo sapiens, UniProt O43781); assay: Inhibition of recombinant human full length GST-tagged DYRK3 expressed in baculovirus expression system by Z'-LYTE assay
# T2 sequence (O43781 whole entry): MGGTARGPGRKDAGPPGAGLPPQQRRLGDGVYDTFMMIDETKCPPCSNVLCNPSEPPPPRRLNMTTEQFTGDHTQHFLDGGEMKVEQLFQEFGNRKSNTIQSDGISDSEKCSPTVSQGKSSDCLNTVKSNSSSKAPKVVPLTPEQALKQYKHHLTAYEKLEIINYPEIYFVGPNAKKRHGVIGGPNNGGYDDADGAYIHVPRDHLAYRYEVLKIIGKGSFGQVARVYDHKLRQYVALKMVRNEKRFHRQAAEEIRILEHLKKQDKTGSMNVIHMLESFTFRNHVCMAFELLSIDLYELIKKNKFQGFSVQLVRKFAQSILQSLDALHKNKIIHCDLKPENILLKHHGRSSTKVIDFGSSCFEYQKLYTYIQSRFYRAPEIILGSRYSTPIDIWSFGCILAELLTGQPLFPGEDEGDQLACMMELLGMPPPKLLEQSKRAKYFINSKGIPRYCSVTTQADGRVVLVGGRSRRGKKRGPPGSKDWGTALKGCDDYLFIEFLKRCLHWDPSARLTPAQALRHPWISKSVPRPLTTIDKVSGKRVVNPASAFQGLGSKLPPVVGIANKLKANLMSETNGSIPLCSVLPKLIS
# [9] = system: CAL-51; assay: Antitumor activity against human CAL51 cells xenografted in CB17 SCID mouse assessed as tumor growth inhibition at 60 mg/kg, po administered every seven days for 16 days and measured twice per week up to 31 days by caliper method relative to control; type: functional; details: CAL-51, po, read-out: TGI
# How it was run: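 Female CB17 SCID mice, 6-8 weeks old, inoculated subcutaneously with 2×10^6 CAL-51 cells. Oral dosing once weekly (QW) at 30-120 mg/kg, or 30 mg/kg BID QW, for 16 days, against vehicle control. Tumour long and short axes measured twice weekly by digital caliper; volume = width² × length/2. Values are TGI; data are mean ± SEM.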
# [10] = Metabolic stability in human liver S9 fraction assessed as parent compound remaining after 60 mins; type: ADME, subcellular; details: read-out: Stability
# [11] = system: CAL-51; assay: Induction of apoptosis in human CAL51 cells xenografted in CB17 SCID mouse assessed as activation of cleaved caspase-3 at 30 mg/kg, po measured after 1 to 48 hrs by MSD electrochemiluminescent immunoassay relative to control; type: functional
# How it was run: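 CB17 SCID mice bearing CAL-51 tumours of 300-500 mm3 given compound orally. At preset time points the mice were euthanised and the tumours dissected and snap-frozen in liquid nitrogen. pHH3 Ser10 or cleaved caspase measured by MSD electrochemiluminescent immunoassay kit. Data are mean ± SEM.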
# [12] = target: T3, Dual specificity tyrosine-phosphorylation-regulated kinase 3 (Homo sapiens) (UniProt O43781); assay: Inhibition of recombinant human full length GST-tagged DYRK3 expressed in baculovirus expression system at 3 uM by Z'-LYTE assay relative to control
# T3 sequence (whole entry): T2 sequence (O43781 whole entry)
# How it was run: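 Kinase selectivity panel: single-point assessment at 3 µM, n=1.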
# Chain of Dual specificity protein kinase CLK2 (P49760 whole entry, the tested form may be a part): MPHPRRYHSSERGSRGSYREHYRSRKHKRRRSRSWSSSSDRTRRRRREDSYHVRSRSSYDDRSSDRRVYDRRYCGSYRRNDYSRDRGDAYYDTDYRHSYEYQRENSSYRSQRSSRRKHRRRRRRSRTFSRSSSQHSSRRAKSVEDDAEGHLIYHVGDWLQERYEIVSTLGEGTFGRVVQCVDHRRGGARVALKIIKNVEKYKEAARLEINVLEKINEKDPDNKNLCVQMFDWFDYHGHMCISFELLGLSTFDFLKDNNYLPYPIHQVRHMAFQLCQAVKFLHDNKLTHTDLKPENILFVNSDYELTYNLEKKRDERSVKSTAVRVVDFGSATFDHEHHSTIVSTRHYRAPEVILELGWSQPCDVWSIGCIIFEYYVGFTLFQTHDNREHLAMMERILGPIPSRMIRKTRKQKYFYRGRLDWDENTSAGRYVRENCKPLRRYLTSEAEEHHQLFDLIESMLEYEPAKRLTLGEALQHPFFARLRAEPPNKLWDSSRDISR
# Chain of Mitogen-activated protein kinase 8 (P45983 whole entry, the tested form may be a part): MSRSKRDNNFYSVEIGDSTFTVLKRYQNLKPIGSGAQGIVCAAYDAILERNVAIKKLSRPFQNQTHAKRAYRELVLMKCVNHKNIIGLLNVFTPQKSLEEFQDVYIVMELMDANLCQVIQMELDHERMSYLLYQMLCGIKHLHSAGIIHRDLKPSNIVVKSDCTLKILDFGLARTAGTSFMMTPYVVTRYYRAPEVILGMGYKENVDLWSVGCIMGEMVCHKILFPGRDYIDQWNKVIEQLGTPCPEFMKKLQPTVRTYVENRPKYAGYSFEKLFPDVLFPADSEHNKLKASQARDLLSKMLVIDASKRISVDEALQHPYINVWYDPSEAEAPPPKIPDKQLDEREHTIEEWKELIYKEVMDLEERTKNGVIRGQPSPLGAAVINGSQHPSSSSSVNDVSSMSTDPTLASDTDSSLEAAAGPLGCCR
compound,measurement,setting,value
C[C@@H](Oc1cc(C(=O)N(C)C)ccc1Nc1nc(O[C@H]2CC[C@@](C)(O)CC2)c2c(Cl)c[nH]c2n1)C(F)(F)F,IC50,[1],10 nM
same,AUC,[2],26 to 26.3 µM·h
same,Cmax,[3],5.2 µM
same,Ratio IC50,[4],< 100
same,IC50,[5],0.032 nM
same,IC50,[6],0.261 nM
same,IC50,[7],0.217 nM
same,IC50,[8],0.104 nM
same,inhibition in vivo at 60 mg/kg,[9],65%
same,remaining at 1 h,[10],65%
same,Activity,[11],250%
same,inhibition,[12],> 80%
